Laboratory results reported in ChEMBL document CHEMBL1949664, “Epiminocyclohepta[b]indole analogs as 5-HT6 antagonists” (Bioorg Med Chem Lett, 2012).
pKi: −log10 of the molar value.

Assays:
Liver microsomes [1] = assay: (§1) Stability in rat liver microsomes assessed as compound remaining after 1 hr; format: ADME, Microsome; settings: microsomes, 1 h
Method in brief: (§2)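 Rat liver microsomes; percent parent compound remaining after 1 h incubation.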

Liver microsomes [2] = assay: (§3) Stability in human liver microsomes assessed as compound remaining after 1 hr; format: ADME, Microsome; settings: microsomes, 1 h
Method in brief: (§4)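 Human liver microsomes; percent parent compound remaining after 1 h incubation.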

Caco-2 [3] = assay: (§5) Permeability from apical to basolateral side of human Caco2 cells; format: ADME, cell-based
Method in brief: (§6)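 Caco-2 monolayers; apical-to-basolateral flux reported as ×10^-6 cm/s.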

[4] = Cmax (0 to 6 hrs) in Sprague-Dawley rat at 30 mg/kg, po; format: ADME, organism-based; design: dose 30 mg/kg, route oral; settings: in vivo
[5] = Tmax (0 to 6 hrs) in Sprague-Dawley rat at 30 mg/kg, po; format: ADME, organism-based; design: dose 30 mg/kg, route oral; settings: in vivo
[6] = Cmax in Sprague-Dawley rat at 10 mg/kg, po; format: ADME, organism-based; design: dose 10 mg/kg, route oral; settings: in vivo
[7] = Tmax in Sprague-Dawley rat at 10 mg/kg, po; format: ADME, organism-based; design: dose 10 mg/kg, route oral; settings: in vivo
[8] = Half life in Sprague-Dawley rat at 10 mg/kg, po; format: ADME, organism-based; design: dose 10 mg/kg, route oral; settings: in vivo
[9] = AUC (0 to infinity) in Sprague-Dawley rat at 10 mg/kg, po; format: ADME, organism-based; design: time infinity, dose 10 mg/kg, route oral; settings: plasma
[10] = Clearance in Sprague-Dawley rat at 2 mg/kg, iv; format: ADME, organism-based; design: dose 2 mg/kg, route intravenous; settings: in vivo
[11] = Volume of distribution at steady state in Sprague-Dawley rat at 2 mg/kg, iv; format: ADME, organism-based; design: dose 2 mg/kg, route intravenous; settings: in vivo, read-out: Vdss
[12] = Oral bioavailability in Sprague-Dawley rat at 10 mg/kg; format: ADME, organism-based; settings: in vivo
[13] = Oral bioavailability in Sprague-Dawley rat at 2 mg/kg; format: ADME, organism-based; settings: in vivo
[14] = Ratio of drug level in brain to plasma in Sprague-Dawley rat at 10 mg/kg, po after 6 hrs; format: ADME, organism-based; design: dose 10 mg/kg, route oral; settings: read-out: BPR
Rattus norvegicus [15] = assay: Ex vivo 5-HT6 serotonin receptor occupancy in Sprague-Dawley rat brain at 10 mg/kg after 6 hrs using [125I][…] by autoradiography; format: functional
Method in brief: (§7)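 Sprague Dawley rats dosed at 10, 30 or 90 mg/kg, brains taken at 6 or 24 h. Caudate putamen sections incubated with [125I]SB258585 alone (total) or plus methiothepin (non-specific); β-imager read-out. Two determinations per animal, 5 animals per dose group; specific binding expressed relative to vehicle controls.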

Rattus norvegicus [16] = assay: Ex vivo 5-HT6 serotonin receptor occupancy in Sprague-Dawley rat brain at 30 mg/kg after 6 hrs using [125I][…] by autoradiography; format: functional; method in brief: as §7
Rattus norvegicus [17] = assay: Ex vivo 5-HT6 serotonin receptor occupancy in Sprague-Dawley rat brain at 90 mg/kg after 6 hrs using [125I][…] by autoradiography; format: functional; method in brief: as §7
Rattus norvegicus [18] = assay: Ex vivo 5-HT6 serotonin receptor occupancy in Sprague-Dawley rat brain at 10 mg/kg after 24 hrs using [125I][…] by autoradiography; format: functional; method in brief: as §7
Rattus norvegicus [19] = assay: Ex vivo 5-HT6 serotonin receptor occupancy in Sprague-Dawley rat brain at 30 mg/kg after 24 hrs using [125I][…] by autoradiography; format: functional; method in brief: as §7
Rattus norvegicus [20] = assay: Ex vivo 5-HT6 serotonin receptor occupancy in Sprague-Dawley rat brain at 90 mg/kg after 24 hrs using [125I][…] by autoradiography; format: functional; method in brief: as §7
[21] = target: T1, 5-hydroxytryptamine receptor 6 (Homo sapiens, UniProt P50406); assay: Agonist activity at human 5-HT6 serotonin receptor expressed in CHO-1 cells assessed as cAMP production relative to 5-hydroxytryptamine; format: functional, cell-based; design: concentration or dose not given beside the values
T1 sequence (P50406 whole entry): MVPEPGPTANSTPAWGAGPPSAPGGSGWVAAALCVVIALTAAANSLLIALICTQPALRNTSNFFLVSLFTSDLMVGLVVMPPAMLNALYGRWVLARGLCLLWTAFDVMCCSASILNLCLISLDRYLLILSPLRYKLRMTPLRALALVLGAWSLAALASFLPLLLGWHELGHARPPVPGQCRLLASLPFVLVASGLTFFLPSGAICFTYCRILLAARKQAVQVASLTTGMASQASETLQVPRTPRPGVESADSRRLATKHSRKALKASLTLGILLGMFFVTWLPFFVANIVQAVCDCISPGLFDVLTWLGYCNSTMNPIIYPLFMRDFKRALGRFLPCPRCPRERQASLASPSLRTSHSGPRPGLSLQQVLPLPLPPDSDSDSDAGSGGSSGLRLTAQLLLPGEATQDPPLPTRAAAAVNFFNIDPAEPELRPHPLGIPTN

Rattus norvegicus [22] = species: Rattus norvegicus; assay: Ex vivo 5-HT6 serotonin receptor occupancy in Sprague-Dawley rat brain after 6 hrs using [125I][…] by autoradiography; format: functional, organism-based; method in brief: as §7
Caco-2 [23] = assay: (§8) Efflux ratio of permeability from basolateral to apical side over apical to basolateral side in human Caco2 cells; format: ADME, cell-based
[24] = target: T1, 5-hydroxytryptamine receptor 6; assay: Displacement of [3H]LSD from human 5-HT6 serotonin receptor by scintillation proximity assay
[25] = target: T1, 5-hydroxytryptamine receptor 6; assay: Antagonist activity at human 5-HT6 serotonin receptor expressed in CHO-1 cells assessed as inhibition of 5-hydroxytryptamine-induced cAMP production; format: functional, cell-based
[26] = as §1; format: ADME, Microsome; settings: liver microsomes, read-out: Stability; method in brief: as §2
[27] = as §3; format: ADME, Microsome; settings: liver microsomes, read-out: Stability; method in brief: as §4
[28] = as §5; format: ADME, cell-based; settings: caco-2, read-out: permeability; method in brief: as §6
[29] = as §8; format: ADME, cell-based; settings: caco-2

Cn1c2c(c3cc(S(=O)(=O)c4c[nH]c5ccccc45)ccc31)C1CCC(C2)N1 (single isomer, unassigned; (+)) [listing 1 of 2 here]
Stability (Liver microsomes [1]): 57% | Stability (Liver microsomes [2]): 86% | permeability (Caco-2 [3]): 1.05 ×10⁻⁶ cm/s

Cn1c2c(c3cc(S(=O)(=O)c4cccc(C(F)(F)F)c4)ccc31)C1CCC(C2)N1 (single isomer, unassigned; (+)) [listing 1 of 2 here]
Stability (Liver microsomes [1]): 79% | Stability (Liver microsomes [2]): 100% | permeability (Caco-2 [3]): 24.8 ×10⁻⁶ cm/s | Cmax [4]: 732 ng/mL | Tmax [5]: 6 h | Cmax [6]: 916 ng/mL | Tmax [7]: 4 h | half-life [8]: 600 min | AUC(0-inf) [9]: 26700 ng·h/mL | clearance [10]: 5.7 mL/min/kg | Vd [11]: 4.7 L/kg | bioavailability [12]: 91% | bioavailability [13]: 91% | Kp at 6 h [14]: 1.3 | Activity (Rattus norvegicus [15]): 60% | Activity (Rattus norvegicus [16]): 76% | Activity (Rattus norvegicus [17]): 78% | Activity (Rattus norvegicus [18]): 48% | Activity (Rattus norvegicus [19]): 74% | Activity (Rattus norvegicus [20]): 84%

Cn1c2c(c3cc(S(=O)(=O)c4cccc(C(F)(F)F)c4)ccc31)C1CCC(C2)N1 (single isomer, unassigned; (+)) [listing 2 of 2 here]
Activity [21]: < 15% | Activity (Rattus norvegicus [22]): Dose-dependent effect

Cn1c2c(c3cc(S(=O)(=O)c4cccc(Cl)c4)ccc31)C1CCC(C2)N1 (single isomer, unassigned; (+)) [listing 1 of 2 here]
Stability (Liver microsomes [1]): 72% | Stability (Liver microsomes [2]): 93% | permeability (Caco-2 [3]): 8.55 ×10⁻⁶ cm/s | Ratio (Caco-2 [23]): 4.4

Cn1c2c(c3cc(S(=O)(=O)c4c[nH]c5ccccc45)ccc31)C1CCC(C2)N1 (single isomer, unassigned; (-)) [listing 1 of 2 here]
Activity [21]: < 15%

CCN1C2CCC1c1c(n(C)c3ccc(S(=O)(=O)c4ccccc4)cc13)C2 (racemic)
pKi [24]: 7.04

Cn1c2c(c3cc(S(=O)(=O)c4c[nH]c5ccccc45)ccc31)C1CCC(C2)N1 (single isomer, unassigned; (+)) [listing 2 of 2 here]
Activity [21]: < 15%

Cn1c2c(c3cc(S(=O)(=O)c4ccccc4)ccc31)C1CCC(C2)N1 (single isomer, unassigned; (-))
Activity [21]: < 15%

Cn1c2c(c3cc(S(=O)(=O)c4csc5ccccc45)ccc31)C1CCC(C2)N1 (single isomer, unassigned) [listing 1 of 2 here]
Stability (Liver microsomes [1]): 80% | Stability (Liver microsomes [2]): 78% | permeability (Caco-2 [3]): 15.7 ×10⁻⁶ cm/s

Cn1c2c(c3cc(S(=O)(=O)c4cccc(C(F)(F)F)c4)ccc31)C1CCC(C2)N1 (single isomer, unassigned; (-)) [listing 1 of 2 here]
Activity [21]: < 15%

Cn1c2c(c3cc(S(=O)(=O)c4ccccc4)ccc31)C1CCC(C2)N1 (single isomer, unassigned; (+))
Activity [21]: < 15%

Cn1c2c(c3ccc(S(=O)(=O)c4ccccc4)cc31)C1CCC(C2)N1 (racemic)
pKi [24]: 6.88

Cn1c2c(c3cc(S(=O)(=O)c4ccc5[nH]ccc5c4)ccc31)C1CCC(C2)N1 (single isomer, unassigned; (+)) [listing 1 of 2 here]
Activity [21]: < 15%

Cn1c2c(c3cc(S(=O)(=O)c4cccc(Cl)c4)ccc31)C1CCC(C2)N1 (single isomer, unassigned; (+)) [listing 2 of 2 here]
Kb [25]: 4 nM | Activity [21]: < 15%

Cn1c2c(c3cc(S(=O)(=O)c4cccc(Cl)c4)ccc31)C1CCC(C2)N1 (single isomer, unassigned; (-)) [listing 1 of 2 here]
remaining at 1 h [26]: 63% | remaining at 1 h [27]: 76% | Papp A→B [28]: 7.49 ×10⁻⁶ cm/s | efflux ratio [29]: 6

Cn1c2c(c3cc(S(=O)(=O)n4ccc5ccccc54)ccc31)C1CCC(C2)N1 (single isomer, unassigned; (-)) [listing 1 of 2 here]
Activity [21]: < 15%

Cn1c2c(c3cc(S(=O)(=O)n4cccc4)ccc31)C1CCC(C2)N1 (racemic)
pKi [24]: 7.49

Cn1c2c(c3cc(S(=O)(=O)c4c[nH]c5ccccc45)ccc31)C1CCC(C2)N1 (single isomer, unassigned; (-)) [listing 2 of 2 here]
Stability (Liver microsomes [1]): 34% | remaining at 1 h [27]: 72% | permeability (Caco-2 [3]): 0.41 ×10⁻⁶ cm/s

Cn1c2c(c3cc(S(=O)(=O)c4cccc(C(F)(F)F)c4)ccc31)C1CCC(C2)N1 (single isomer, unassigned; (-)) [listing 2 of 2 here]
remaining at 1 h [26]: 65% | Stability (Liver microsomes [2]): 78% | Papp A→B [28]: 16.5 ×10⁻⁶ cm/s

Cn1c2c(c3cc(S(=O)(=O)c4ccc5[nH]ccc5c4)ccc31)C1CCC(C2)N1 (single isomer, unassigned; (-)) [listing 1 of 2 here]
Activity [21]: < 15%

Cn1c2c(c3cc(S(=O)(=O)n4ccc5ccccc54)ccc31)C1CCC(C2)N1 (single isomer, unassigned; (+)) [listing 1 of 2 here]
Stability (Liver microsomes [1]): 86% | Stability (Liver microsomes [2]): 96% | permeability (Caco-2 [3]): 12 ×10⁻⁶ cm/s | Cmax [4]: 41 ng/mL | Tmax [5]: 6 h

Cn1ccc(S(=O)(=O)c2ccc3c(c2)c2c(n3C)CC3CCC2N3)n1 (stereo unspecified)
pKi [24]: 6.00

Cn1c2c(c3cc(S(=O)(=O)c4cccc(Cl)c4)ccc31)C1CCC(C2)N1 (single isomer, unassigned; (-)) [listing 2 of 2 here]
Kb [25]: 3.5 nM | Activity [21]: < 15%

Cn1c2c(c3cc(S(=O)(=O)c4ccc5[nH]ccc5c4)ccc31)C1CCC(C2)N1 (single isomer, unassigned; (-)) [listing 2 of 2 here]
remaining at 1 h [26]: 77% | remaining at 1 h [27]: 89% | Papp A→B [28]: 0.55 ×10⁻⁶ cm/s

Cn1c2c(c3cc(S(=O)(=O)c4ccncc4)ccc31)C1CCC(C2)N1 (racemic)
pKi [24]: < 5.00

Cn1c2c(c3cc(S(=O)(=O)c4csc5ccccc45)ccc31)C1CCC(C2)N1 (single isomer, unassigned; (-)) [listing 1 of 2 here]
Activity [21]: < 15%

Cn1c2c(c3cc(S(=O)(=O)c4cccc(F)c4)ccc31)C1CCC(C2)N1 (racemic)
pKi [24]: 8.39

Cn1c2c(c3cc(S(=O)(=O)n4ccc5ccccc54)ccc31)C1CCC(C2)N1 (single isomer, unassigned; (-)) [listing 2 of 2 here]
remaining at 1 h [26]: 88% | remaining at 1 h [27]: 82% | Papp A→B [28]: 15 ×10⁻⁶ cm/s

Cn1c2c(c3cc(S(=O)(=O)n4ccc5ccccc54)ccc31)C1CCC(C2)N1 (single isomer, unassigned; (+)) [listing 2 of 2 here]
Activity [21]: < 15%

O=S(=O)(c1ccccc1)c1ccc2[nH]c3c(c2c1)C1CCC(C3)N1 (racemic)
pKi [24]: 7.27

Cn1c2c(c3cc(S(=O)(=O)c4csc5ccccc45)ccc31)C1CCC(C2)N1 (single isomer, unassigned; (-)) [listing 2 of 2 here]
remaining at 1 h [26]: 67% | Stability (Liver microsomes [2]): 52% | permeability (Caco-2 [3]): 0.24 ×10⁻⁶ cm/s

Cn1c2c(c3cc(S(=O)(=O)c4ccc5[nH]ccc5c4)ccc31)C1CCC(C2)N1 (single isomer, unassigned; (+)) [listing 2 of 2 here]
Stability (Liver microsomes [1]): 91% | Stability (Liver microsomes [2]): 99%

Cn1c2c(c3cc(S(=O)(=O)c4csc5ccccc45)ccc31)C1CCC(C2)N1 (single isomer, unassigned) [listing 2 of 2 here]
Activity [21]: < 15%

Cn1c2c(c3cccc(S(=O)(=O)c4ccccc4)c31)C1CCC(C2)N1 (racemic)
pKi [24]: 6.09
